Laboratory results taken from ChEMBL document CHEMBL3407374, “Synthesis of structural analogues of hexadecylphosphocholine and their antineoplastic, antimicrobial and amoebicidal activity” (Eur J Med Chem, 2015).
Values after ≈ are worked out from the molar mass of the structure shown.

Columns and labels:
[1] = Critical micelle concentration of the compound; type: ADME
Escherichia coli = assay: Antimicrobial activity against Escherichia coli ATCC 377/79 assessed as prevention of colony formation after 24 hrs by spectrophotometry; type: functional; conditions: ATCC 377/79, 24 h
In short: (§1)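 Bacteria grown 24 h on blood agar, Candida on Sabouraud agar; suspensions in physiological solution (pH 7.2), 5 × 10⁷ CFU/ml bacteria, 5 × 10⁵ CFU/ml Candida. […] suspension added to aqueous compound solution plus double-strength peptone broth (bacteria) or Sabouraud medium (Candida). Incubated 24 h at 37 °C in 96-well plates, then subcultured on agar 24 h at 37 °C.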

Acanthamoeba quina [2] = assay: Antiprotozoal activity against Acanthamoeba quina trophozoites assessed as viability after 1 to 48 hrs by trypan blue exclusion assay; type: functional
In short: (§2)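 Trophozoites axenized from 2-day monoxenic agar cultures via BCS then PYG media with antibiotics, then cultured antibiotic-free in PYG. 2 × 10⁵ cells/ml suspension mixed 1:1 with medium holding compound; final […]. Survivors counted by haemocytometer with trypan blue at 1, 24, 48 h; eradication confirmed by 14-day PYG regrowth; MTC = lowest concentration giving 100% eradication.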

HuT78 = assay: Cytotoxicity against human HUT78 cells after 24 hrs by MTS method; type: functional, cell-based; conditions: HuT78, 24 h
In short: (§3)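 THP-1 and HUT-78 grown in suspension in RPMI-1640 with FCS, glutamine, penicillin-streptomycin, NEA, 2-sulfanylethanol, sodium pyruvate; 37 °C, 5% CO₂; passaged by centrifugation. 24-h exposure; MTS read-out (water-soluble formazan) at 492/520 nm. IC50 from log inhibitor versus normalized response sigmoidal fit.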

MCF7 = assay: Cytotoxicity against human MCF7 cells after 24 hrs by MTT method; type: functional, cell-based; conditions: MCF7, 24 h
In short: (§4)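 MCF-7 grown in MEM with NEA, FCS, glutamine; A2780 in RPMI-1640 with FCS, glutamine; 37 °C, 5% CO₂, trypsin-EDTA passaging. Seeded 20 000 cells/well, treated after about 20 h; 24-h exposure. MTT read-out, formazan dissolved in DMSO, read at 492/520 nm. IC50 from log inhibitor versus normalized response sigmoidal fit.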

Acanthamoeba lugdunensis = assay: Antiprotozoal activity against Acanthamoeba lugdunensis trophozoites assessed as viability after 1 to 48 hrs by trypan blue exclusion assay; type: functional; in short: as §2
THP-1 = assay: Cytotoxicity against human THP1 cells after 24 hrs by MTS method; type: functional, cell-based; conditions: THP-1, 24 h; in short: as §3
A2780 = assay: Cytotoxicity against human A2780 cells after 24 hrs by MTT method; type: functional, cell-based; conditions: A2780, 24 h; in short: as §4
Candida albicans = assay: Antimicrobial activity against Candida albicans ATCC 8186 assessed as prevention of colony formation after 24 hrs by spectrophotometry; type: functional; conditions: ATCC 8186, 24 h; in short: as §1
[3] = Solubility of the compound in water; type: physicochemical; conditions: buffer
Staphylococcus aureus = assay: Antimicrobial activity against Staphylococcus aureus ATCC 29/58 assessed as prevention of colony formation after 24 hrs by spectrophotometry; type: functional; conditions: ATCC 29/58, 24 h; in short: as §1
[4] = Cytotoxicity against human lymphocytes assessed as growth inhibition at 500 uM after 24 hrs by MTS method; type: cell-based, Lymphocyte; conditions: for growth inhibition (GI): lymphocyte, 24 h, 500 µM; for inhibition at 24 h, 500 µM: human lymphocytes, read-out: GI
Acanthamoeba quina [5] = assay: Ratio of miltefosine MTC to compound MTC for Acanthamoeba quina trophozoites assessed as viability after 1 to 48 hrs by trypan blue exclusion assay; type: functional

Row | CMC [1] | MIC (Escherichia coli) | MIC (Candida albicans) | solubility [3] | MIC (Staphylococcus aureus) | SMILES | MTC (Acanthamoeba quina [2]) | IC50 (HuT78) | IC50 (MCF7) | MTC (Acanthamoeba lugdunensis) | IC50 (THP-1) | IC50 (A2780) | growth inhibition (GI) [4] | inhibition at 24 h, 500 µM [4] | Ratio (Acanthamoeba quina [5])
1 | 1 mmol/dm3 | – | – | – | – | CCCCCCCCOP(=O)([O-])OCC[N+](C)(C)CCCCCCCC | – | – | – | – | – | – | – | – | –
2 | – | > 1000 µM | 184 µM (≈ 74.8 µg/mL) | soluble | > 1000 µM | CCCCCCCCCCCCOP(=O)([O-])OCC[N+](C)(C)CCCCC | 125 µM | 55.2 µM | 66.1 µM | 125 µM | 93.2 µM | 24.8 µM | – | – | –
3 | – | > 1000 µM | 180 µM (≈ 73.3 µg/mL) | soluble | > 1000 µM | CCCCCCCCCCOP(=O)([O-])OCC[N+](C)(C)CCCCCCC | 250 µM | 52.9 µM | 62.2 µM | 250 µM | 101 µM | 35.1 µM | – | – | –
4 | – | > 1000 µM | 734 µM (≈ 299 µg/mL) | soluble | > 1000 µM | CCCCCCCCCOP(=O)([O-])OCC[N+](C)(C)CCCCCCCC | 250 µM | 146 µM | 34 µM | 250 µM | 170 µM | 7.31 µM | Non-toxic | – | –
5 | – | > 1000 µM | 86.3 µM (≈ 35.2 µg/mL) | soluble | > 1000 µM | CCCCCCCCCCCCCC[N+](C)(C)CCOP(=O)([O-])OCCC | 125 µM | 29.1 µM | 20.9 µM | 125 µM | 29.4 µM | 9.26 µM | – | 12% | –
6 | – | > 1000 µM | 21.1 µM (≈ 8.62 µg/mL) | soluble | > 1000 µM | CCCCCCCCCCCCCCC[N+](C)(C)CCOP(=O)([O-])OCC | 62.5 µM | 35.2 µM | 14.4 µM | 62.5 µM | 30.5 µM | 7.44 µM | – | 10% | 2
7 | – | > 1000 µM | 2.93 µM (≈ 1.19 µg/mL) | soluble | > 1000 µM | CCCCCCCCCCCCCCCOP(=O)([O-])OCC[N+](C)(C)CC | 125 µM | 62.7 µM | 43.3 µM | 125 µM | 96.8 µM | 10.1 µM | – | – | –
8 | 1.25 umol/dm3 | > 1000 µM | 2.87 µM (≈ 1.17 µg/mL) | – | 11.5 µM (≈ 4.69 µg/mL) | CCCCCCCCCCCCCCCCOP(=O)([O-])OCC[N+](C)(C)C [MILTEFOSINE] | 125 µM | 67.2 µM | 35.7 µM | 250 µM | 81.3 µM | 8.87 µM | – | – | –
9 | – | > 1000 µM | 360 µM (≈ 147 µg/mL) | soluble | > 1000 µM | CCCCCCCCCCC[N+](C)(C)CCOP(=O)([O-])OCCCCCC | 125 µM | 96 µM | 64.5 µM | 62.5 µM | 31.2 µM | 25.7 µM | – | – | –
10 | – | > 1000 µM | 188 µM (≈ 76.4 µg/mL) | soluble | > 1000 µM | CCCCCCCCCCCOP(=O)([O-])OCC[N+](C)(C)CCCCCC | 250 µM | 82.6 µM | 111 µM | 125 µM | 92 µM | 19.2 µM | – | – | –
11 | – | > 1000 µM | 367 µM (≈ 150 µg/mL) | soluble | > 1000 µM | CCCCCCCCC[N+](C)(C)CCOP(=O)([O-])OCCCCCCCC | 125 µM | 280 µM | 19.2 µM | 125 µM | 544 µM | 4.32 µM | Non-toxic | – | –
12 | – | > 1000 µM | 352 µM (≈ 144 µg/mL) | soluble | > 1000 µM | CCCCCCCCCCCC[N+](C)(C)CCOP(=O)([O-])OCCCCC | 125 µM | 68 µM | 25.8 µM | 125 µM | 71.2 µM | 18.3 µM | – | – | –
13 | – | > 1000 µM | 352 µM (≈ 144 µg/mL) | soluble | > 1000 µM | CCCCCCCCCC[N+](C)(C)CCOP(=O)([O-])OCCCCCCC | 125 µM | 437 µM | 26.2 µM | 125 µM | 647 µM | 4.7 µM | Non-toxic | – | –
14 | – | > 1000 µM | 11.7 µM (≈ 4.77 µg/mL) | soluble | > 1000 µM | CCCCCCCCCCCCCCOP(=O)([O-])OCC[N+](C)(C)CCC | 125 µM | 51.4 µM | 50.6 µM | 125 µM | 127 µM | 28.6 µM | – | – | –
